# Screening data (PubChem BioAssay)
# F508del corr: correctors of CFTR F508del function in bronchial epithelial cells | actives 0.36% (n = 350,000) | activity (quench increase), % at 7.58 µM | CFBE cells, YFP halide quenching; stimulated with forskolin plus potentiator P3; % fluorescence drop versus neutral controls;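 active = mean added fluorescence quench of at least 8% versus neutral control, with both replicates also reaching 8%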;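 also: cells transiently co-express mutant CFTR-F508del with the halide-sensitive YFP; corrector assay measuring rescue of mutant channel to the surface after 24 h compound exposure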
# ERp5 block: blocks human ERp5 reductase activity on insulin; Q15084; ERp5 insulin aggregation, absorbance 650 nm, 90 min; inhibition, % at 9.99 µM; actives 0.05% (n = 350,000); AID 651711;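 active = mean replicate inhibition above about 25%, with every replicate also reaching it, limit read from the data, passing the limit was not always enough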
# PDI inh: PDI (human) enzyme inhibition | AID 588391 | inhibition, % at 10 µM | actives 0.052% (n = 350,000) | PDI insulin aggregation turbidity, A650, 90 min;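 active = mean inhibition across replicates of 30% or more, whatever share of single replicates reach that level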
# Target sequence (P07237 whole entry, looked up): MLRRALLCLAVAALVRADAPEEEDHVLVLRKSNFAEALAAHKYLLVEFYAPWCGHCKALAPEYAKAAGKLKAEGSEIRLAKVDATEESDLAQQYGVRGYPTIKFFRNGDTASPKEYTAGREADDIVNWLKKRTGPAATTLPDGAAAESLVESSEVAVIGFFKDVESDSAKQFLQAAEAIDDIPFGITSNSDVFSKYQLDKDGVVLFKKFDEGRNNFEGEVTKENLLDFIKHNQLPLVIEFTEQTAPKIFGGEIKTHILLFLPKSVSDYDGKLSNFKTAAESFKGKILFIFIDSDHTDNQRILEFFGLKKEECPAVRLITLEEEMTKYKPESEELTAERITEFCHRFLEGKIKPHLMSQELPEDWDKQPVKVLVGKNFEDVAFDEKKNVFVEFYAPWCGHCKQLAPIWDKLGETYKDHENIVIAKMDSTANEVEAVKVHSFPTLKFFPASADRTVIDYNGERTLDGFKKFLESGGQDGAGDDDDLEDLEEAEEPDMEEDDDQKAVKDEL
# Statin myotox sup: suppression of simvastatin myotoxicity; C2C12 myotubes + simvastatin, ATP luminescence, 48 h; scaled: DMSO 0, geranylgeraniol control 100; rescue of ATP level, % at 7.49 µM; actives 0.78% (n = 330,000);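 active = mean ATP rescue above about 67%, or every replicate alone reaching that limit, limit read from the data, passing the limit was not always enough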;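 also: myotubes were challenged with 10 µM simvastatin during compound exposure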
# DENV2 CPE: DENV2-induced cell death inhibition; CPE inhibition, % at 9.99 µM; actives 1.7% (n = 350,000); DENV2-infected cells, cytopathic effect rescue, plate reader; in the data active = CPE inhibition above about 20%, passing the limit was not always enough; tested in BHK-21 cells;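 also: 0% = median of neutral control wells and 100% = median of positive control wells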
# Cneo AK release: causes C. neoformans cell lysis. adenylate kinase release luminescence, 4 h; normalised: neutral wells 0, clomiphene wells 100. lysis activity, % at 15 µM. actives 0.2% (n = 360,000);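 active = mean lysis activity across replicates of at least 80%, whatever share of replicates individually reach that level; inactive = mean lysis activity below 80%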
#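 Material: C. neoformans cells | Amount: Yeast cell density of 5 × 10^6 cells/mL | Medium: Fresh YPD growth medium | Dosing: Single dose | Times: Static 4 h at 37 °C with compound, 1 h detection | Detection: AK luminescence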
# Numbers without * were called inactive; · = no result shown; ! = not confirmed by another sample. Rows were chosen to be rich in hits. Some 2.3% of all compounds tested hit in one or more screens of this group.
SMILES,F508del corr,ERp5 block,PDI inh,Statin myotox sup,DENV2 CPE,Cneo AK release
C[C@@H]1CN([C@@H](C)CO)C(=O)Cc2cc(NC(=O)Cc3ccccc3)ccc2O[C@@H]1CN(C)Cc1ccc(Cl)c(Cl)c1,1.1,0.7,·,63.9,65.9*,2.7
CC(C)NC(=O)N(C)C[C@@H]1Oc2ccc(NS(=O)(=O)c3cccs3)cc2CC(=O)N([C@H](C)CO)C[C@H]1C,-0.5,-3.9,·,-6.7,-2.6,4.7
COc1ccc(S(=O)(=O)N(C)C[C@H]2OCCCC[C@H](C)Oc3ccc(NS(=O)(=O)c4cn(C)cn4)cc3C(=O)N([C@H](C)CO)C[C@H]2C)cc1,-0.7,-0.2,·,·,7.7,0.3
Cc1noc(C)c1NC(=O)Nc1ccc2c(c1)C(=O)N([C@@H](C)CO)C[C@H](C)[C@@H](CN(C)C(=O)NC1CCCCC1)OCCCC[C@H](C)O2,-0.9,3.7,·,·,21.2*,4.8
O=C(NC[C@H]1N[C@H](CO)[C@@H]1c1ccc(-c2cncnc2)cc1)c1ccccc1F,-2.8,-6.2,·,·,-2.9,·
CCc1cc(Cn2nc(-c3ccccc3)cc2C(=O)NCc2ccc(C)cc2)on1,-2.0,-2.9,7.1,11.3,111.4*,3.0
COc1cccc(NC(=O)N2[C@@H]3CNC[C@H]2C3c2ccc(-c3cccnc3)cc2)c1 (stereo partly drawn),-5.6,-7.0,·,·,22.1*!,·
CN(C)CC(=O)N1[C@H](CO)[C@H](c2ccccc2)C12CN(C(=O)c1ccccc1)C2,0.3,6.2,·,·,1.0,·
CC(C)NC(=O)Nc1ccc2c(c1)C(=O)N([C@H](C)CO)C[C@@H](C)[C@H](CN(C)S(C)(=O)=O)OCCCC[C@H](C)O2,1.5,4.9,·,·,-5.0,-3.3
CC(=O)c1c(C)[nH]c(C(=O)OCC(=O)NNC(=O)c2ccc([N+](=O)[O-])cc2)c1C,-0.8,-4.2,-31.6,2.4,-11.5,0.9
CC(C)(Oc1ccc(Cl)cc1)C(=O)NCc1ccncc1,·,·,8.5,3.3,·,0.4
O=S(=O)(Cc1ccccc1)N1CCCCN2[C@H](CO)[C@@H](c3ccc(-c4ccc(F)cc4)cc3)[C@H]2C1,2.0,2.0,·,-1.0,40.9*,-1.9
C[C@@]12CCC=C[C@H]1[C@H](c1ccc3ccccc3c1Br)N(Cc1ccccc1)C2=O,2.7,0.7,-2.0,77.7*,-1.3,1.1
C[C@H](CO)N1C[C@H](C)[C@H](CN(C)C(=O)Nc2ccccc2)Oc2cc(C#CC3(O)CCCC3)ccc2S1(=O)=O,-2.1,-5.1,·,-33.5,6.4,-1.0
Cc1ccc(-n2[nH]c(C)c(C=Nc3cc(C)ccn3)c2=O)cc1,·,·,-7.0,89.0*,·,0.4
O=C(Nc1ccccc1)c1nc[nH]c1C(=O)Nc1ccccc1F,9.5*,-3.2,-6.1,9.2,-11.0,-0.1
Cc1ccc(S(=O)(=O)NCC[C@H]2CC[C@H](NC(=O)Nc3cccc(F)c3)[C@@H](CO)O2)cc1,-1.5,3.5,·,5.7,-1.1,-2.2
CCc1ccc(OCCNc2cc(N3CCNC(C)C3)ccc2[N+](=O)[O-])cc1 (stereo not drawn),12.9*,-0.5,10.7,-7.4,·,0.8
Cc1noc(C)c1NC(=O)Nc1cccc2c1O[C@H](CN(C)S(=O)(=O)c1cn(C)cn1)[C@@H](C)CN([C@H](C)CO)C2=O,1.5,-5.5,-6.7,13.9,12.9,-0.6
O=C(c1ccccc1)N1C[C@@H]2[C@H](c3ccccc31)[C@H](CO)N2C(=O)c1cccc(F)c1,0.0,-4.7,·,-6.4,25.8*,-2.4
CCO[C@H]1OC(C(=O)N2CCOCC2)=C[C@@H](C2CCCCC2)[C@@H]1CCCO,0.4,4.0,·,·,1.9,0.3
Cc1noc(C)c1S(=O)(=O)Nc1ccc2c(c1)CC(=O)N([C@@H](C)CO)C[C@@H](C)[C@H](CN(C)Cc1ccc(Cl)c(Cl)c1)O2,-3.2,9.4,·,19.0,0.3,-1.6
CCOc1ccc2c(c1)nc(SCC(=O)c1ccc(Br)s1)n2C,·,·,-1.6,70.4*,·,-0.9
O=c1cc(-c2ccccc2Cl)oc2cc(O)cc(O)c12,2.7,-2.1,-5.5,8.5,8.4,-3.4
O=C(Nc1ccc(F)cc1)N1CC(=O)N2[C@@H](CO)[C@H](c3ccc(C#CC4CC4)cc3)[C@@H]2C1,2.8,-1.4,·,·,0.3,·
SMILES,F508del corr,ERp5 block,PDI inh,Statin myotox sup,DENV2 CPE,Cneo AK release
CCC(=O)N1[C@H](CN(C)C(C)=O)[C@H](c2ccc(-c3cccnc3)cc2)[C@@H]1CO,-1.4,-6.0,·,5.2,29.2*,-3.7
O=C1c2c(O)cc(O)cc2O[C@@]12c1c(cc(O)c3c1O[C@H](c1ccc(O)cc1)[C@@H](O)C3)O[C@@H]2c1ccc(O)cc1,-2.7,-0.4,41.0*,3.0,-9.7,-0.3
O=C(C1CCCCC1)N1CC2(C1)[C@H](c1ccccc1)[C@H](CO)N2Cc1cncnc1,2.8,-2.7,·,·,40.4*,·
Cc1ccc(-c2cc(-c3ccccc3)no2)c(O)c1,·,·,-0.6,·,·,-5.6
COc1ccc(S(=O)(=O)N2CCCCC2)cc1C(C)C,·,·,4.5,112.8*,·,0.3
Cc1oc(-c2ccc(Cl)cc2)nc1CS(=O)CC(=O)NC1CCCC1 (stereo not drawn),0.1,5.0,-4.1,98.9*,6.2,0.2
CNC[C@H]1Oc2ncc(-c3cccc(C(=O)N(C)C)c3)cc2C(=O)N([C@H](C)CO)C[C@@H]1C,-1.7,·,·,-0.3,·,·
C/C=C/c1ccc([C@H]2[C@@H](CO)N(CC3CCOCC3)C23CN(S(=O)(=O)CC)C3)cc1,-1.5,1.1,·,·,27.3*,·
O=C(c1ccccc1)N1CCN(C(=O)c2ccc(OC(F)(F)F)cc2)CC1,·,·,-9.1,97.8*,·,-4.0
COC(=O)COc1ccc2c(c1)O/C(=C\c1cccc([N+](=O)[O-])c1)C2=O,-3.4,0.2,-10.4,-0.2,-5.8,2.4
CO[C@H]1CN(C)C(=O)c2cc(NC(=O)NC3CCCCC3)ccc2OC[C@@H](C)N(C(C)=O)C[C@@H]1C,-2.7,0.3,·,-5.2,-6.3,-1.9
COCCNC(=O)C[C@@H]1CC[C@@H]2[C@H](COC[C@@H](O)CN2S(=O)(=O)c2ccccc2C)O1,3.0,7.0,·,-6.8,-8.7,90.7*
O=C(NCc1cccnc1)c1cc(C2CCCCN2C(=O)CCCc2ccccc2)on1 (stereo not drawn),11.8*,2.7,-0.5,-6.0,3.0,0.1
Cc1ccc2c(c1)N(CC(=O)Nc1nccs1)C(=O)CO2,-1.9,-1.4,-3.6,4.0,-2.4,·
C[C@@H]1CN([C@H](C)CO)C(=O)Cc2cc(NC(=O)Nc3ccccc3)ccc2O[C@H]1CN(C)Cc1ccc(C(F)(F)F)cc1,2.4,1.1,·,45.0,-6.9,55.5
CC[C@@]1(O)C(=O)OCc2c1cc1n(c2=O)Cc2cc3c(CN(C)C)c(O)ccc3nc2-1,26.0*,0.4,3.9,-3.9,6.8,-0.5
O=C1/C(=C\c2ccc(Cl)cc2)CCC1CNc1ccc(Cl)cc1 (stereo not drawn),0.3,-1.1,-10.9,·,62.5*,·
